Measurements collected from several papers.
Lines come from different studies, so protocols differ.

| SMILES | system | setting | Cmax |
| --- | --- | --- | --- |
| Cc1ncsc1-c1ccc(CNC(=O)[C@@H]2C[C@@H](O)CN2C(=O)[C@@H](NC(=O)CCCCCCCCCC(=O)N2CCN(CC[C@H](NC(=O)C3(N)CCN(c4ncnc5[nH]ccc45)CC3)c3ccc(Cl)cc3)CC2)C(C)(C)C)cc1 | mouse, plasma | intraperitoneal, 75 mg/kg, single dose | 10 µM |
| CN1CCN(C(=O)c2cc3c(Nc4ccc(OC(F)(F)F)cc4)ncnc3s2)CC1 | male BALB/c mouse, plasma | oral, 20 mg/kg | 1090 ng/mL |
| CC1(C)CC[C@]2(C(=O)O)CC[C@]3(C)C(=CC[C@@H]4[C@@]5(C)C[C@@H](O)[C@H](OC(=O)/C=C/c6ccc(O)cc6)C(C)(C)[C@@H]5CC[C@]43C)[C@@H]2C1 (relative stereo) | mouse, brain | intraperitoneal, 85 µmol/kg, single dose | 1.75 µM |
| CC(C)(O)c1cn(-c2ccc(-c3cccc(S(C)(=O)=O)c3)cc2)c(C(C)(C)c2ccccc2Cl)n1 | male C57BL/6 mouse, serum | oral, 10 mg/kg | 15 µM |
| COc1cc2c(Nc3ccc(Cl)c(Cl)c3F)ncnc2cc1OC[C@@H]1C[C@@H]2CN(C)C[C@@H]2C1 | FVB mouse, plasma | oral, 70 mg/kg, single dose | 3780 ng/mL |
| CCc1ccc(Cc2cc([C@@H]3O[C@H](CO)[C@@H](O)[C@H](O)[C@H]3O)cc3c2CCC3)cc1 | male C57BL/6 mouse, plasma | intravenous, 1 mg/kg | 1300 ng/mL |
| COc1nc(-c2cc(C)c(N[C@@H](C)c3c(F)cc(F)cc3F)nn2)ccc1-n1cnc(C)c1 | male CD-1 mouse, plasma | oral, 5 mg/kg, single dose | 1010 ng/mL |
| COc1ccc(C(O)COc2ccc(-c3csc(-c4ccc(OCC(O)c5ccc(OC)c(OC)c5)cc4)n3)cc2)cc1OC (centres unmarked) | C57BL/6 mouse, plasma | oral, 75 mg/kg | 7680 ng/mL |
| Cc1noc([C@H](Cc2c[nH]cn2)NC(=O)CN(CCCc2ccccc2)CC(=O)O)n1 | male C57BL/6 mouse, plasma | intraperitoneal, 30 mg/kg | 5800 ng/mL |
| CCN1CCN(Cc2cc(NC(=O)c3ccc(C)c(-c4ccc5nc(NC(=O)C6CC6)cn5n4)c3)cc(C(F)(F)F)c2)CC1 | Swiss mouse, plasma | intraperitoneal, 3 mg/kg | 340 ng/mL |
| Cn1cnc2c(F)c(Nc3ccc(Br)cc3Cl)c(C(=O)NOCCO)cc21 | nude mouse, liver | oral, 10 mg/kg, single dose, tumour-bearing | 1440 ng/g |
| O=S(=O)(c1ccc(-c2ccc3nccc(Nc4ccncn4)c3c2)cc1)N1CCOCC1 | female BALB/c mouse, plasma | intraperitoneal, 10 mg/kg | 4460 ng/mL |
| CC(C)(O)c1cn(-c2ccc(-c3cc(F)c(CO)c(S(C)(=O)=O)c3)cc2F)c(C(C)(C)c2c(Cl)cccc2Cl)n1 | male C57BL/6 mouse, serum | oral, 10 mg/kg | 0.71 µM |
| Cc1ccc2cncc(N3CCc4c(cc(Cn5ccnc5)cc4-c4cn(C)nc4C(F)(F)F)C3=O)c2c1 | male CD-1 mouse, plasma | oral, 10 mg/kg | 2680 ng/mL |
| COc1ccc2nc(-c3ccccn3)c(N(C)c3ccc(F)cc3)n2c1 | male CD-1 mouse, plasma | oral, 50 mg/kg, fasted | 1440 ng/mL |
| NC(=O)c1cccc(-c2c[nH]c3ncnc(N4CCOCC4)c23)c1 | female C57BL/6 mouse, plasma | intraperitoneal, 10 mg/kg | 11 µM |
| CN1CCN(C(=O)CN[C@@H]2C[C@H]2c2ccc(OCc3ccccc3)cc2)CC1 | mouse, plasma | intraperitoneal, 10 mg/kg | 542 ng/mL |
| CCc1cc(C(=O)NC)c2nccc(N3CCc4c(cc(Cn5ccnc5)cc4-c4cn(C)nc4C(F)(F)F)C3=O)c2c1 | male CD-1 mouse, plasma | oral, 50 mg/kg | 25100 ng/mL |
| Cc1ccc(NC(=O)c2ccc(CN3CCN(C)CC3)cc2)cc1Nc1nccc(-c2cncc(-c3oncc3C)c2)n1 | male C57BL/6 mouse, plasma | oral, 100 mg/kg/day | 5060 ng/mL |
| CSc1cc(Oc2ccnc3[nH]c(=O)cnc23)ccc1NC(=O)Nc1cc(C(C)(C)C)nn1-c1ccccc1 | BALB/c mouse, plasma | oral, 10 mg/kg | 54.2 µM |
| COc1ccc2nccc(N3CCc4c(cc(Cn5ccnc5)cc4-c4cn(C)nc4C(F)(F)F)C3=O)c2c1 | male CD-1 mouse, plasma | oral, 50 mg/kg | 8940 ng/mL |
| CNC(=O)c1cc(Oc2ccc(NC(=O)Nc3ccc(Cl)c(C(F)(F)F)c3)c(F)c2)cc[n+]1[O-] | mouse, plasma | oral, 10 mg/kg, single dose | 360 ng/mL |
| CC[C@H](C)[C@@H]1NC(=O)[C@@](C)(NC(=O)[C@H](CCCNC(=N)N)NC(=O)[C@H](CC(C)C)NC(=O)[C@@H](NC(=O)[C@H](CCC(N)=O)NC(=O)[C@H](CC(C)C)NC(C)=O)[C@@H](C)O)CCCC=CCCC[C@@](C)(C(=O)N[C@@H](CC(C)C)C(=O)N[C@@H](Cc2ccc3ccccc3c2)C(N)=O)NC(=O)[C@H](CCCNC(=N)N)NC(=O)[C@H](CCC(N)=O)NC1=O | male BALB/c mouse, plasma | intravenous, 5 mg/kg | 41 µM |
| O=C(CCCCCC(=O)NN=Cc1ccc(-c2ccccc2)cc1)NO | C57BL/6 mouse, brain | intraperitoneal, 25 mg/kg, single dose | 0.06 µM |
| CCOc1ccc(Cc2cc([C@@H]3O[C@H](CO)[C@@H](O)[C@H](O)[C@H]3O)ccc2Cl)cc1 | male C57BL/6 mouse, plasma | intravenous, 1 mg/kg | 1170 ng/mL |

| SMILES | system | setting | Cmax |
| --- | --- | --- | --- |
| CNC(=O)c1ccccc1Nc1cc(Nc2ccc(N3CCOCC3)cc2OC)ncc1C(F)(F)F | BALB/c mouse, plasma | oral, 150 mg/kg | ~14 µM |
| O=C(NO)c1ccc(CN(c2cnccn2)c2cnccn2)cc1 | male C57BL/6 mouse, plasma | oral, 200 mg/kg, multiple doses, once daily, tumour-bearing | 300 ng/mL |
| Nc1ncc(-c2ccncc2)nc1Nc1ccc2[nH]ccc2c1 | male C57BL/6 mouse, plasma | oral, 30 mg/kg | 7 µM |
| Cc1c(C(=O)NN2CCCCC2)nc(-c2ccc(Cl)cc2Cl)n1-c1ccc(OS(=O)(=O)CCC(F)(F)F)cc1 | mouse, plasma | oral, 20 µmol/kg, single dose | 1.2 µM |
| Cc1cc(Nc2ccc(S(F)(F)(F)(F)F)cc2)n2ccnc2n1 | male Swiss mouse, plasma | oral, 100 mg/kg, single dose | 29 µM |
| CS(=O)(=O)CCNCc1ccc(-c2ccc3ncnc(Nc4ccc(OCc5cccc(F)c5)c(Cl)c4)c3c2)o1 | nude mouse, plasma | oral, 200 mg/kg, single dose | 16600 ng/mL |
| CC(C)(C)c1ccc(O)c(CN(Cc2cc(C(C)(C)C)ccc2O)C2CCC(NC(N)=O)CC2)c1 (centres unmarked) | male C57BL/6 mouse, brain | intraperitoneal, 25 mg/kg, single dose | 1610 ng/g |
| C[C@H](NC(=O)C(C)(C)Oc1ccc(C(F)(F)F)cn1)[C@@H](Cc1ccc(Cl)cc1)c1cccc(C#N)c1 | mouse, plasma | oral, 6 µmol/kg, single dose | 0.7 µM |
| FC(F)(F)Oc1ccc(Nc2cc(-c3cn[nH]c3)ncn2)cc1 | male BALB/c mouse, plasma | oral, 20 mg/kg | 3400 ng/mL |
| CC(=O)O[C@H]1C(=O)[C@@]2(C)[C@H]([C@H](OC(=O)c3ccccc3)[C@]3(O)C[C@H](OC(=O)[C@H](O)[C@@H](NC(=O)c4ccccc4)c4ccccc4)C(C)=C1C3(C)C)[C@]1(OC(C)=O)CO[C@@H]1C[C@@H]2O | SCID mouse, plasma | intraperitoneal, 10 mg/kg, single dose | 2100 ng/mL |
| COc1nc(-c2cc(C)c(N[C@@H](C)c3ccc(F)cc3)nn2)ccc1-n1cnc(C)c1 | male CD-1 mouse, plasma | intravenous, 1 mg/kg, single dose | 768 ng/mL |
| CNCCN(C)c1cc(C#N)cc(CCc2cc(C)cc(N)n2)c1 | male BALB/c mouse, plasma | oral, 10 mg/kg | 50.8 ng/mL |
| CNC(=O)c1cc(OC)cc2c(N3CCc4c(cc(Cn5ccnc5)cc4-c4cn(C)nc4C(F)(F)F)C3=O)ccnc12 | male CD-1 mouse, plasma | oral, 50 mg/kg | 46100 ng/mL |
| C=CC(=O)N1CC2CC(n3nc(-c4ccc(C(=O)Nc5ccccn5)cc4)c4c(N)ncnc43)CC2C1 (centres unmarked) | SCID mouse, plasma | oral, 5 mg/kg | 429 ng/mL |
| Cc1nc(-c2cnc(NC(C)C)n(C)c2=O)ccc1Oc1ccnc(-c2cnn(C)c2)c1 | female mouse, plasma | oral, 30 mg/kg, single dose | 9350 ng/mL |
| OC[C@H]1O[C@@H](c2ccc(Cl)c(Cc3ccc(O[C@H]4CCOC4)cc3)c2)[C@H](O)[C@@H](O)[C@@H]1O | CD-1 mouse, plasma | intravenous, 5 mg/kg | 4920 ng/mL |
| CN1C(=O)c2ccccc2[S@+]([O-])c2ccc(C(=O)NCCc3cccs3)cc21 | male C57BL/6 mouse, plasma | intraperitoneal, 30 mg/kg, single dose | 8280 ng/mL |
| COc1ccc([C@@]23Oc4cc(OC)cc(OC)c4[C@]2(O)[C@H](O)[C@H](C(=O)N(C)C)[C@H]3c2ccccc2)cc1 | mouse, plasma | intraperitoneal, 5 mg/kg | ~4 µM |
| CNC(=O)[C@H](Cc1c[nH]cn1)NC(=O)CN(CCCc1ccccc1)CC(=O)OC | male C57BL/6 mouse, plasma | intraperitoneal, 30 mg/kg | 3800 ng/mL |
| Nc1nc(-c2ccccc2)nc2[nH]nc(Nc3ccc(C(F)(F)F)cc3)c12 | mouse, plasma | oral, 100 mg/kg | 1250 ng/mL |
| CN1CCC[C@H](CN2c3ccccc3Sc3ccccc32)C1.Cl | mouse, plasma | intraperitoneal, 32 mg/kg, single dose | 1560 ng/mL |
| COc1ccc2c3c1O[C@H]1C[C@@H](OC(=O)c4ccccc4)C=C[C@@]31CCN(C)C2 | mouse, brain | intravenous, 3 mg/kg | 4810 ng/g |
| COc1nc(-c2cc(C)c(N[C@@H](C)c3cc(F)cc(F)c3)nn2)ccc1-n1cnc(C)c1 | male CD-1 mouse, plasma | intravenous, 1 mg/kg, single dose | 699 ng/mL |
| CCc1cc(OC)c2nccc(N3CCc4c(cc(Cn5ccnc5)cc4-c4cn(C)nc4C(F)(F)F)C3=O)c2c1 | male CD-1 mouse, plasma | oral, 150 mg/kg | 35200 ng/mL |
| Cc1c2c(n(-c3ccc(F)cc3Cl)c1-c1ccc(OS(=O)(=O)CCC(F)(F)F)cc1)CCN(N1CCCCC1)C2=O | mouse, plasma | oral, 6 µmol/kg, single dose | 0.04 µM |
